Active and inactive are the calls of the source. The calls are words filed in the database; no cut-off is given here.

Results on 18 molecules are retold here after ChEMBL document CHEMBL4368908 (J Med Chem, 2019).

Experiment [1] addresses T1, Inositol hexakisphosphate kinase 2 (Homo sapiens, UniProt Q9UHH9).
T1 sequence (Q9UHH9 whole entry): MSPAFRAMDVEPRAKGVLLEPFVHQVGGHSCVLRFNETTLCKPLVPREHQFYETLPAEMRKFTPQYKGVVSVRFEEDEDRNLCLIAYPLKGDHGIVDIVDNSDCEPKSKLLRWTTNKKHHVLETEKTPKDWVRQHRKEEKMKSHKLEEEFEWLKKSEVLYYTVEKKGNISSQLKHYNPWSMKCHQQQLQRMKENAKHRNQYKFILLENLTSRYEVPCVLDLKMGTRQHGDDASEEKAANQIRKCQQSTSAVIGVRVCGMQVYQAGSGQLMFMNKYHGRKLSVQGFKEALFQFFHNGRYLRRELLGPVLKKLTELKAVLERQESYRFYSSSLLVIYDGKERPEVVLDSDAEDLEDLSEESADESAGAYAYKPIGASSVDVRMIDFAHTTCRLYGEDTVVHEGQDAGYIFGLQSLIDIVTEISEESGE
Nature of the experiment: Inhibition of human IP6K2 using insP6 as substrate preincubated for 15 mins followed by substrate and measured after 30 mins by TR-FRET assay.

The species entered for experiment [2] is Homo sapiens. In words: Selectivity ratio of IC50 for human IPMK to IC50 for human IP6K2. The method, boiled down:
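Recombinant human IPMK (12 nM) or IP6K2 (400 nM) equilibrated 15 min at room temperature with compound (10-point, 0.005–100 μM, 1% DMSO) in 50 mM HEPES pH 7.5, 0.01% Brij-35, 10 mM MgCl₂, 1 mM EGTA. Reaction started with 10 μM ATP plus 10 μM InsP₃ (IPMK) or InsP₆ (IP6K2), run 30 min. ADP detected by Adapta TR-FRET. IC50 from 4-parameter fit.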

Experiment [3] addresses T2, Inositol polyphosphate multikinase (Homo sapiens, UniProt Q8NFU5). Nature of the experiment: Inhibition of human IPMK using insP3 as substrate preincubated for 15 mins followed by substrate and measured after 30 mins by TR-FRET assay.
Experiment [4] concerns the target T3, Inositol hexakisphosphate kinase 2 (Mus musculus) (UniProt Q80V72).
T3 sequence (whole entry): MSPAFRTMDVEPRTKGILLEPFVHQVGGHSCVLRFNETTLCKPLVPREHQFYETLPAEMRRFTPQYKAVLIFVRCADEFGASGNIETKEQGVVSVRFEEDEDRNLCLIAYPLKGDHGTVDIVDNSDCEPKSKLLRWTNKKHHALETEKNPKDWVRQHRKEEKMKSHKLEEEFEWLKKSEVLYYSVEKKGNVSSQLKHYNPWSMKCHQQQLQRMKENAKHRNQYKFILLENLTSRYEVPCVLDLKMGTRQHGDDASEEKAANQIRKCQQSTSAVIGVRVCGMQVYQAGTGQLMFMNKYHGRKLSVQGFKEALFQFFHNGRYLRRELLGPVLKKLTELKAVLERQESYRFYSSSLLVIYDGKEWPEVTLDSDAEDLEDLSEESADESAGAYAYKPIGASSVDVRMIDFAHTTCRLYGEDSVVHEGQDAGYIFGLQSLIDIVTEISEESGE
In words: Inhibition of IP6K2 in mouse 3T3-L1 cells assessed as AKT phosphorylation at T308 at 1 uM after 3 hrs by Western blot analysis. Format: cell-based. The method, boiled down: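 TNP reference treatment: 2-day post-confluent 3T3-L1 preadipocytes given 1 μM TNP in DMSO (final 0.1%) for 3 h. Lysates (20 μg protein) immunoblotted for phospho-AKT T308 and total AKT. pAKT/total AKT ratio normalized to sum of ratios per gel; one-way ANOVA (Dunnett) versus DMSO vehicle.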
On the technique in general: A western blot detects proteins with antibodies after separation by electrophoresis.

For experiment [5], the system named is HEK293. In words: Down regulation of insp5 levels in [3H]-inositol-labelled HEK293 cells at 2.5 uM after 3.5 hrs by HPLC analysis. Particulars: Homo sapiens. The class given is functional, cell-based. The method, boiled down:
(§1)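 HEK293 cells labelled with [3H]inositol (20 μCi/ml), treated 3.5 h with 2.5 μM flavonoid in DMSO (final 0.1%; vehicle controls). PCA-quenched extracts analysed by CarboPac HPLC for InsP5, InsP6, InsP7 relative to DMSO control. Means ± SE, n=3; Dunnett's one-way ANOVA.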

Experiment [6] deals with T2, Inositol polyphosphate multikinase. In words: Inhibition of IPMK in [3H]-inositol-labelled HEK293 cells assessed as reduction in insp5 levels at 2.5 uM after 3.5 hrs by HPLC analysis relative to control. The class given is cell-based. The method, boiled down: as §1
Experiment [7] has as its system HCT-116. Nature of the experiment: Down regulation of insp5 levels in human [3H]-inositol-labelled HCT116 cells at 2.5 uM after 3.5 hrs by HPLC analysis. The class given is functional, cell-based. In a few lines: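 HCT116 cells labeled with [³H]inositol (20 μCi/ml) were treated for 3.5 h with 2.5 μM flavonoid; compounds were added in DMSO, final 0.1%. Cells were PCA-quenched, and InsPs were extracted and resolved by CarboPac HPLC. Values are versus DMSO controls, n=3–4, by one-way ANOVA (Dunnett).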

Experiment [8] has as its target RAC-alpha serine/threonine-protein kinase (Mus musculus) (UniProt P31750). In words: Activation of AKT activity in mouse 3T3-L1 cells assessed as increase in AKT phosphorylation at T308 residues at 2.5 uM after 3 hrs by Western blot analysis. The class given is cell-based. In a few lines: (§2)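 Cells (3T3-L1 preadipocytes 2 days post-confluent; HCT116 1 day post-confluent) treated 3 h with 2.5 μM flavonoid in DMSO (final DMSO 0.1%, vehicle control). Lysed in Tris pH 7.4/NaCl/Triton X-100 with protease-phosphatase inhibitors; 20 μg protein by SDS-PAGE and immunoblot for phospho-AKT T308 and total AKT. pAKT/total AKT ratio normalized to sum of ratios per gel; Dunnett's one-way ANOVA versus DMSO.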

In experiment [9] the test system is HCT-116. Nature of the experiment: Down regulation of insp5 levels in human [3H]-inositol-labelled HCT116 cells at 10 uM after 3.5 hrs by HPLC analysis. Format: functional, cell-based. The method, boiled down: (§3)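 HCT116 cells labelled with [3H]inositol at 20 μCi/ml, then treated 3.5 h with 10 μM flavonoid in DMSO (final 0.1%; vehicle controls). Quenched with PCA; extracted [3H]InsP5, InsP6 and InsP7 resolved by CarboPac HPLC and quantified as peak DPM relative to DMSO control.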

Experiment [10] has as its target T2, Inositol polyphosphate multikinase. In words: Inhibition of IPMK in human [3H]-inositol-labelled HCT116 cells assessed as reduction in insp5 levels at 2.5 uM after 3.5 hrs by HPLC analysis relative to control. The method, boiled down: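 [3H]inositol-labelled (20 μCi/ml) HCT116 cells exposed 3.5 h to 2.5 μM flavonoid in DMSO (final 0.1%). PCA quench, extraction and CarboPac HPLC of InsP5/InsP6/InsP7, compared with DMSO vehicle control. Means ± SE, n=3–4; Dunnett's one-way ANOVA versus DMSO.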

Experiment [11] has the same target. In words: Inhibition of IPMK in human [3H]-inositol-labelled HCT116 cells assessed as reduction in insp5 levels at 2.5 uM up to 200 mins by HPLC analysis relative to control. In a few lines:
(§4)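 Time course: HCT116 cells prelabelled with [3H]inositol (20 μCi/ml) and treated with 2.5 μM flavonoid in DMSO (final 0.1%) for the indicated times. InsP5, InsP6 and InsP7 measured by CarboPac HPLC after PCA quench and extraction. Means ± SE, n=3–4.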

Experiment [12] deals with RAC-alpha serine/threonine-protein kinase (Homo sapiens) (UniProt P31749). In words: Effect on AKT activity in human HCT116 cells assessed as AKT phosphorylation at T308 residues at 2.5 uM after 3 hrs by Western blot analysis. The class given is cell-based. In a few lines: as §2
RAC-alpha serine/threonine-protein kinase (Homo sapiens), sequence (P31749 whole entry): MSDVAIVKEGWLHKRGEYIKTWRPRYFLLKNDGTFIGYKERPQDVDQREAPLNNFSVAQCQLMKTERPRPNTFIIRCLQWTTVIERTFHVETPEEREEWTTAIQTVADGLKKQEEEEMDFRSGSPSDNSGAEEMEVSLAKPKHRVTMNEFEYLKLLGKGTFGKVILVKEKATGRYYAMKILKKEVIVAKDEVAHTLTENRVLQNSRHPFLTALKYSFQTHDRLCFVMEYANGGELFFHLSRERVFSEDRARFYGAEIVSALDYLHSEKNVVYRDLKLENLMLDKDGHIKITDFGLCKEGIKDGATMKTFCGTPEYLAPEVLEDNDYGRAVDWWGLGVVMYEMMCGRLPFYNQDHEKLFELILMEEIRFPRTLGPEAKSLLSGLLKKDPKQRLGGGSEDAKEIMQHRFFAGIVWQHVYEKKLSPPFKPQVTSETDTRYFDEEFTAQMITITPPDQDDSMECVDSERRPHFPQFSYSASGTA
The target in experiment [13] is T2, Inositol polyphosphate multikinase. In words: Inhibition of IPMK in human [3H]-inositol-labelled HCT116 cells assessed as reduction in insp5 levels at 10 uM after 3.5 hrs by HPLC analysis relative to control. The method, boiled down: as §3
For experiment [14], the target named is RAC-alpha serine/threonine-protein kinase (Homo sapiens) (UniProt P31749). Nature of the experiment: Effect on AKT activity in human HCT116 cells assessed as AKT phosphorylation at T308 residues at 10 uM after 3 hrs by Western blot analysis. Format: cell-based.
Experiment [15] has as its target RAC-alpha serine/threonine-protein kinase (Mus musculus) (UniProt P31750). Nature of the experiment: Activation of AKT activity in mouse 3T3-L1 cells assessed as increase in AKT phosphorylation at T308 residues at 10 uM after 3 hrs by Western blot analysis. Format: cell-based.
Experiment [16] concerns HCT-116. In words: Down regulation of insp5 levels in human [3H]-inositol-labelled HCT116 cells at 2.5 uM up to 200 mins by HPLC analysis. Format: functional, cell-based. In a few lines: as §4

T2 sequence (Q8NFU5 whole entry): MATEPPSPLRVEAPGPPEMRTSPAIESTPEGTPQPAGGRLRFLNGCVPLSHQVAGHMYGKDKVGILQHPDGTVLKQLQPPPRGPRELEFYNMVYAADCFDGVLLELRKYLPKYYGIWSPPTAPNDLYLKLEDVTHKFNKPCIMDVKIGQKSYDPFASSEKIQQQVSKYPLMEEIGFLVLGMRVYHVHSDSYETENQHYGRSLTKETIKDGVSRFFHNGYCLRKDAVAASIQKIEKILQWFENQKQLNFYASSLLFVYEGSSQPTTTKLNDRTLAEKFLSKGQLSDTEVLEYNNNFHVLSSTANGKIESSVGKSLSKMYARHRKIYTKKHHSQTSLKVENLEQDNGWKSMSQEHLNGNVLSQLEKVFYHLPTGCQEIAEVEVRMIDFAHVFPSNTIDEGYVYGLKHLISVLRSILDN
RAC-alpha serine/threonine-protein kinase (Mus musculus), sequence (P31750 whole entry): as the sequence (P31749 whole entry) above, with S2N, A50S, T100A, K112R, E117T, K389T, G410N, H415D counted along it

`O=c1cc(-c2ccc(O)c(O)c2)oc2ccccc12`: the values for the IC50 in experiment [1] and in [3] were 11.4 µM and over 30 µM, respectively. Also, the Ratio IC50 in experiment [2] was over 2.6.

Take `O=c1cc(-c2ccc(O)c(O)c2)oc2cccc(O)c12`: the IC50 (commonly the midpoint of a concentration-inhibition curve) in experiment [1] was 8 µM; in experiment [3], over 30 µM. Also, in [2], the Ratio IC50 was over 3.8.

As for `O=c1cc(-c2ccc(O)cc2)oc2cc(O)ccc12`, the concentration for half-maximal inhibition (IC50) in experiment [1] was 18.3 µM; in [3], over 30 µM. For the same molecule, in [2], the Ratio IC50 is over 1.6.

Consider `O=c1cc(-c2ccc(O)cc2)oc2cccc(O)c12`, for which the IC50 in experiment [1] and in [3] was over 30 µM in each case.

Take `O=c1cc(-c2ccc(O)cc2)oc2ccc(O)cc12`: the figures for the IC50 in experiment [1] and in experiment [3] were 12.9 µM and over 30 µM, respectively. Also, the Ratio IC50 in experiment [2] is over 2.3.

Take `COc1ccc(-c2cc(=O)c3c(O)cc(O)cc3o2)cc1O`: the inhibition (as a rule, the relative decrease from the control value, in per cent) in experiment [4] is “Active”. In addition, the inhibition result in [5], in experiment [6], in experiment [7], in [9], in experiment [10] and in experiment [11] was “inactive” in each case. Moreover, the inhibition entry in experiment [13] is “inactive”. The result in experiment [8] was Active. In addition, the result in [12] was inactive.

With `O=[N+]([O-])c1ccc(CNc2nc(NCc3cccc(C(F)(F)F)c3)nc3[nH]cnc23)cc1`, in experiment [14], the result was inactive. Moreover, the outcome in experiment [15] was Active.

As to `COc1ccc(-c2cc(=O)c3c(O)cc(O)cc3o2)cc1` [ACACETIN], the concentration for half-maximal inhibition (IC50) is 5.7 µM in experiment [1] and over 30 µM in experiment [3]. In addition, the Ratio IC50 in [2] was over 5.3.

For the molecule `O=c1cc(-c2ccc(O)cc2)oc2cc(O)cc(O)c12` [APIGENIN], the values for the IC50 in experiment [1] and in experiment [3] were 7.1 µM and 29 µM, respectively. The Ratio IC50 in experiment [2] came to 4.1.

As to `O=C1C[C@@H](c2ccc(O)c(O)c2)Oc2cc(O)cc(O)c21` [ERIODICTYOL], the IC50 in experiment [1] was 25.3 µM; in experiment [3], over 30 µM. Besides, the Ratio IC50 in [2] is over 1.2.

`COc1cc(O)c2c(=O)cc(-c3ccc(O)cc3)oc2c1` [GENKWANIN]: the half-inhibitory concentration (IC50) in experiment [1] was 24 µM; in experiment [3] it was over 30 µM. Moreover, the Ratio IC50 in experiment [2] is over 1.3.

As for `COc1cc(-c2oc3cc(O)cc(O)c3c(=O)c2O)ccc1O` [ISORHAMNETIN], the results for the IC50 in experiment [1] and in experiment [3] were 0.5 µM and 2.2 µM, respectively. Also, the inhibition result in experiment [7] and in [10] was “inactive” throughout. The Ratio IC50 in [2] turned out to be 4.4.

As for `O=c1c(O)c(-c2ccc(O)cc2)oc2cc(O)cc(O)c12` [KAEMPFEROL], the IC50 in [1] was found to be 2.5 µM; in [3], 4.4 µM. Further, the inhibition entry in experiment [7] and in experiment [10] was “inactive” each time. In addition, the Ratio IC50 in experiment [2] is 1.8.

Consider `O=c1cc(-c2ccc(O)c(O)c2)oc2cc(O)cc(O)c12` [LUTEOLIN], for which the IC50 in experiment [1] was 1.3 µM; in experiment [3], 5.5 µM. For the same molecule, in [4], the inhibition result was “Active”. In addition, the inhibition result in [5], in experiment [6], in experiment [7] and in experiment [10] was “inactive” in each case. Besides, in [8], the outcome was Active. In addition, the Ratio IC50 in experiment [2] is 4.2. Besides, the result in [12] was inactive.

As to `O=c1c(O)c(-c2cc(O)c(O)c(O)c2)oc2cc(O)cc(O)c12` [MYRICETIN], the IC50 in experiment [1] amounted to 0.7 µM; in experiment [3] it was 1.1 µM. The inhibition result in experiment [7] and in experiment [10] was “inactive” in each case.

Regarding `O=C1C[C@@H](c2ccc(O)cc2)Oc2cc(O)cc(O)c21` [NARINGENIN], the 50% inhibitory concentration (IC50) in experiment [1] and in experiment [3] was over 30 µM each time.

Turning to `O=c1c(O)c(-c2ccc(O)c(O)c2)oc2cc(O)cc(O)c12` [QUERCETIN], in experiment [4], the inhibition result is “Active”. The inhibition result in [5], in [6], in experiment [7], in [9], in experiment [10] and in experiment [16] was “inactive” throughout. The inhibition result in experiment [11] is “inactive”. Besides, the outcome in experiment [8] was Active. In experiment [12], the outcome was inactive. Moreover, 2.3 µM corresponded to half-maximal inhibition in experiment [3] (IC50). Moreover, in experiment [13], the inhibition came to 25%.

Turning to `COc1cc(O)c2c(=O)c(O)c(-c3ccc(O)c(O)c3)oc2c1` [RHAMNETIN], the IC50 in experiment [1] amounted to 1.8 µM; in experiment [3], 14 µM. In addition, the inhibition result in experiment [7] and in experiment [10] was “inactive” each time. Besides, in experiment [2], the Ratio IC50 is over 7.8.
